Experimental findings from ChEMBL document CHEMBL4261531, “Synthesis of thioether andrographolide derivatives and their inhibitory effect against cancer cells” (Medchemcomm, 2017) are described below.

Data set [1] concerns PC-3. The experiment in a line: Growth inhibition of human PC3 cells after 48 hrs by MTT assay. It counts as functional, cell-based. Conditions: PC-3, 48 h. In outline:
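PC-3 human prostate cancer cells exposed to compounds, with viability read by MTT assay; taxol served as the positive control.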
A general note: Tetrazolium assays rely on reduction of a dye to a coloured formazan, in cell work by metabolically active cells.

Data set [2] deals with MCF7. Nature of the data set: Growth inhibition of human MCF7 cells after 48 hrs by MTT assay. It counts as functional, cell-based. Conditions: MCF7, 48 h.
For data set [3], the system named is MDA-MB-231. Nature of the data set: Growth inhibition of human MDA-MB-231 cells after 48 hrs by MTT assay. It counts as functional, cell-based. Conditions: MDA-MB-231, 48 h.
Data set [4] has as its system A549. The experiment in a line: Growth inhibition of human A549 cells after 48 hrs by MTT assay. It counts as functional, cell-based. The conditions noted are these: A549, 48 h.
Data set [5] has as its system Vero. The experiment in a line: Cytotoxicity against African green monkey Vero cells at 100 uM after 48 hrs by MTT assay. It counts as cell-based. Conditions: chlorocebus sabaeus.

In turn, `C=C1CC[C@@H]2[C@](C)(CO)[C@H](O)CC[C@@]2(C)C1C/C=C1/C(=O)OC[C@H]1OC(=O)CCCSc1ccc(C)cc1` (single isomer, unassigned) showed an IC50 in data set [1] of 16 µM.

Compound `C=C1CC[C@@H]2[C@](C)(CO)[C@H](O)CC[C@@]2(C)[C@@H]1C/C=C1/C(=O)OC[C@H]1OC(=O)CSc1ccc([N+](=O)[O-])cc1` displayed a concentration for half-maximal inhibition (IC50) in data set [1] of 17 µM.

`C=C1CC[C@@H]2[C@]3(C)COC(C)(C)O[C@@H]3CC[C@@]2(C)[C@@H]1C[C@H](Sc1cccs1)C1=CCOC1=O`: the IC50 in data set [1] came to 9 µM; in data set [2], 5 µM; in data set [3], 8 µM; in data set [4], 20 µM. Further, the Activity entry in data set [5] is “Non-Toxic”.

As to `C=C1CC[C@@H]2[C@]3(C)COC(C)(C)O[C@@H]3CC[C@@]2(C)[C@@H]1C/C=C1/C(=O)OC[C@H]1OC(=O)CCCSc1ccccn1`, the IC50 in data set [1] turned out to be 9 µM; in data set [2], 0.6 µM; in data set [3], 6 µM; in data set [4], 23 µM. Also, the Activity result in data set [5] is “Non-Toxic”.

`C=C1CC[C@@H]2[C@](C)(CO)[C@H](O)CC[C@@]2(C)C1C/C=C1/C(=O)OC[C@H]1OC(=O)CCCSc1ccc([N+](=O)[O-])cc1` (single isomer, unassigned) returned an IC50 in data set [1] of 17 µM.

With `C=C1CC[C@@H]2[C@](C)(CO)[C@H](O)CC[C@@]2(C)C1C/C=C1/C(=O)OC[C@H]1OC(=O)CCCSc1ccccn1` (single isomer, unassigned), in data set [1], the IC50 was 14 µM.

In data set [1], `CC(=O)O[C@H]1C(=O)[C@@]2(C)[C@H]([C@H](OC(=O)c3ccccc3)[C@]3(O)C[C@H](OC(=O)[C@H](O)[C@@H](NC(=O)c4ccccc4)c4ccccc4)C(C)=C1C3(C)C)[C@]1(OC(C)=O)CO[C@@H]1C[C@@H]2O` [PACLITAXEL] showed an IC50 of 7 µM.

For the compound `C=C1CC[C@@H]2[C@]3(C)COC(C)(C)O[C@@H]3CC[C@@]2(C)[C@@H]1C/C=C1/C(=O)OC[C@H]1OC(=O)CCCSc1cccs1`, the IC50 in data set [1] amounted to 9 µM; in data set [2], 0.7 µM; in data set [3], 10 µM; in data set [4] it was 25 µM. For the same compound, the Activity result in data set [5] is given as “Non-Toxic”.

For `C=C1CC[C@@H]2[C@]3(C)COC(C)(C)O[C@@H]3CC[C@@]2(C)[C@@H]1CC(Sc1ncccn1)C1=CCOC1=O` (some centres undefined), the IC50 was 7 µM in data set [1], 7 µM in data set [2], 9 µM in data set [3] and 20 µM in data set [4]. In addition, the Activity result in data set [5] is “Non-Toxic”.

As to `C=C1CC[C@@H]2[C@](C)(CO)[C@H](O)CC[C@@]2(C)[C@@H]1CC(Sc1ccc([N+](=O)[O-])cc1)C1=CCOC1=O` (some centres undefined), the IC50 in data set [1] is 17 µM.

Consider `C=C1CC[C@@H]2[C@](C)(CO)[C@H](O)CC[C@@]2(C)[C@@H]1CC(Sc1ncccn1)C1=CCOC1=O` (some centres undefined), for which the half-maximal inhibitory concentration (IC50) in data set [1] came out at 7 µM; in data set [2], 23 µM; in data set [3] it was 16 µM; in data set [4], 9 µM. For the same compound, the Activity result in data set [5] is “Non-Toxic”.

As for `C=C1CC[C@@H]2[C@]3(C)COC(C)(C)O[C@@H]3CC[C@@]2(C)[C@@H]1C/C=C1/C(=O)OC[C@H]1OC(=O)CSc1ccc([N+](=O)[O-])cc1`, the IC50 is 9 µM in data set [1], 10 µM in data set [2], 19 µM in data set [3] and 11 µM in data set [4]. Besides, in data set [5], the Activity result is listed as “Non-Toxic”.

`C=C1CC[C@@H]2[C@]3(C)COC(C)(C)O[C@@H]3CC[C@@]2(C)[C@@H]1C/C=C1/C(=O)OC[C@H]1OC(=O)CCCSc1ccc([N+](=O)[O-])cc1`: the IC50 in data set [1] is 17 µM.

As for `C=C1CC[C@@H]2[C@](C)(CO)[C@H](O)CC[C@@]2(C)[C@@H]1CC(Sc1ccccn1)C1=CCOC1=O` (some centres undefined), the IC50 in data set [1] turned out to be 18 µM.

In data set [1], `C=C1CC[C@@H]2[C@]3(C)COC(C)(C)O[C@@H]3CC[C@@]2(C)[C@@H]1CC(Sc1ccc(OC)cc1)C1=CCOC1=O` (some centres undefined) yielded an IC50 of 17 µM.

As to `C=C1CC[C@@H]2[C@]3(C)COC(C)(C)O[C@@H]3CC[C@@]2(C)[C@@H]1C/C=C1/C(=O)OC[C@H]1OC(=O)CSc1cccs1`, in data set [1], 15 µM corresponded to half-maximal inhibition (IC50).

Regarding `C=C1CC[C@@H]2[C@]3(C)COC(C)(C)O[C@@H]3CC[C@@]2(C)[C@@H]1CC(Sc1ccccc1)C1=CCOC1=O` (some centres undefined), the IC50 in data set [1] turned out to be 12 µM.

In turn, `C=C1CC[C@@H]2[C@](C)(CO)[C@H](O)CC[C@@]2(C)[C@@H]1CC(Sc1ccc(OC)cc1)C1=CCOC1=O` (some centres undefined) came in with an IC50 in data set [1] of 15 µM.

Regarding `C=C1CC[C@@H]2[C@]3(C)COC(C)(C)O[C@@H]3CC[C@@]2(C)[C@@H]1C/C=C1/C(=O)OC[C@H]1OC(=O)CCCSc1ccc(F)cc1`, half-maximal inhibition in data set [1] (IC50) required 13 µM.

Take `C=C1CC[C@@H]2[C@](C)(CO)[C@H](O)CC[C@@]2(C)C1C/C=C1/C(=O)OC[C@H]1OC(=O)CCCSc1cccs1` (single isomer, unassigned): inhibition in data set [1] was half-maximal at 16 µM (IC50).

`C=C1CC[C@@H]2[C@](C)(CO)[C@H](O)CC[C@@]2(C)C1C/C=C1/C(=O)OC[C@H]1OC(=O)CCCSc1ccc(OC)cc1` (single isomer, unassigned): the IC50 in data set [1] amounted to 19 µM.

For `C=C1CC[C@@H]2[C@]3(C)COC(C)(C)O[C@@H]3CC[C@@]2(C)[C@@H]1C/C=C1/C(=O)OC[C@H]1OC(=O)CCCSc1ccc(C)cc1`, in data set [1], the half-inhibitory concentration (IC50) amounted to 14 µM.

Turning to `C=C1CC[C@@H]2[C@](C)(CO)[C@H](O)CC[C@@]2(C)[C@@H]1C/C=C1/C(=O)OC[C@H]1OC(=O)CSc1ccc(C)cc1`, in data set [1], inhibition was half-maximal at 27 µM (IC50).

As for `C=C1CC[C@@H]2[C@](C)(CO)[C@H](O)CC[C@@]2(C)[C@@H]1CC(Sc1ccc(F)cc1)C1=CCOC1=O` (some centres undefined), the IC50 in data set [1] turned out to be 16 µM.

Consider `C=C1CC[C@@H]2[C@](C)(CO)[C@H](O)CC[C@@]2(C)C1C/C=C1/C(=O)OC[C@H]1OC(=O)CCCSc1ccc(F)cc1` (single isomer, unassigned), for which 12 µM corresponded to half-maximal inhibition in data set [1] (IC50).

With `C=C1CC[C@@H]2[C@](C)(CO)[C@H](O)CC[C@@]2(C)[C@@H]1C/C=C1/C(=O)OC[C@H]1OC(=O)CSc1ccc(F)cc1`, inhibition in data set [1] was half-maximal at 14 µM (IC50).

Regarding `C=C1CC[C@@H]2[C@]3(C)COC(C)(C)O[C@@H]3CC[C@@]2(C)[C@@H]1CC(Sc1ccccn1)C1=CCOC1=O` (some centres undefined), the IC50 in data set [1] stood at 14 µM.

As to `C=C1CC[C@@H]2[C@]3(C)COC(C)(C)O[C@@H]3CC[C@@]2(C)[C@@H]1C/C=C1/C(=O)OC[C@H]1OC(=O)CSc1ccc(C)cc1`, the IC50 in data set [1] is 11 µM.

In data set [1], `C=C1CC[C@@H]2[C@](C)(CO)[C@H](O)CC[C@@]2(C)[C@@H]1CC(Sc1ccccc1)C1=CCOC1=O` (some centres undefined) returned an IC50 of 14 µM.

For the compound `C=C1CC[C@@H]2[C@]3(C)COC(C)(C)O[C@@H]3CC[C@@]2(C)[C@@H]1CC(Sc1ccc(F)cc1)C1=CCOC1=O` (some centres undefined), the IC50 in data set [1] is 13 µM.

On to `C=C1CC[C@@H]2[C@](C)(CO)[C@H](O)CC[C@@]2(C)[C@@H]1C/C=C1/C(=O)OC[C@H]1O` [ANDROGRAPHOLIDE], for which the IC50 in data set [1] was found to be 30 µM.

In data set [1], `C=C1CC[C@@H]2[C@](C)(CO)[C@H](O)CC[C@@]2(C)[C@@H]1CC(Sc1cccs1)C1=CCOC1=O` (some centres undefined) displayed an IC50 of 15 µM.

For the compound `C=C1CC[C@@H]2[C@]3(C)COC(C)(C)O[C@@H]3CC[C@@]2(C)[C@@H]1C[C@@H](Sc1cccs1)C1=CCOC1=O`, inhibition in data set [1] was half-maximal at 20 µM (IC50).

In turn, `C=C1CC[C@@H]2[C@](C)(CO)[C@H](O)CC[C@@]2(C)[C@@H]1C/C=C1/C(=O)OC[C@H]1OC(=O)CSc1cccs1` displayed an IC50 in data set [1] of 18 µM.

Take `C=C1CC[C@@H]2[C@]3(C)COC(C)(C)O[C@@H]3CC[C@@]2(C)[C@@H]1CC(Sc1nccs1)C1=CCOC1=O` (some centres undefined): the IC50 in data set [1] stood at 10 µM; in data set [2] it was 3 µM; in data set [3], 12 µM; in data set [4], 31 µM. The Activity entry in data set [5] was “Non-Toxic”.

Compound `C=C1CC[C@@H]2[C@](C)(CO)[C@H](O)CC[C@@]2(C)[C@@H]1C/C=C1/C(=O)OCC1OC(=O)CSc1ccc(F)cc1` (some centres undefined) registered an IC50 in data set [1] of 13 µM.

In data set [1], `C=C1CC[C@@H]2[C@]3(C)COC(C)(C)O[C@@H]3CC[C@@]2(C)[C@@H]1CC(Sc1ccc(C)cc1)C1=CCOC1=O` (some centres undefined) yielded an IC50 of 23 µM.

In data set [1], `C=C1CC[C@@H]2[C@]3(C)COC(C)(C)O[C@@H]3CC[C@@]2(C)[C@@H]1CC(Sc1ccc([N+](=O)[O-])cc1)C1=CCOC1=O` (some centres undefined) gave an IC50 of 12 µM.

`C=C1CC[C@@H]2[C@](C)(CO)[C@H](O)CC[C@@]2(C)[C@@H]1CC(Sc1nccs1)C1=CCOC1=O` (some centres undefined) showed an IC50 in data set [1] of 14 µM.

With `C=C1CC[C@@H]2[C@]3(C)COC(C)(C)O[C@@H]3CC[C@@]2(C)[C@@H]1C/C=C1/C(=O)OC[C@H]1OC(=O)CCCSc1ccc(OC)cc1`, the IC50 in data set [1] worked out at 18 µM.

Take `C=C1CC[C@@H]2[C@](C)(CO)[C@H](O)CC[C@@]2(C)[C@@H]1CC(Sc1ccc(C)cc1)C1=CCOC1=O` (some centres undefined): 29 µM corresponded to half-maximal inhibition in data set [1] (IC50).

Usually IC50 stands for the concentration at which inhibition is half-maximal.
